Screening results (PubChem)
M1 antagonist – antagonists of rat M1 muscarinic receptor. B-score at 10 µM. Muscarinic acetylcholine receptor M1 (Rattus norvegicus), P08482. hit rate 3.4% among 64,000. CHO-M1 cells, Fluo-4 calcium, ACh EC80 antagonist mode; active compounds read low;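 active = calcium fluorescence response, raw or row-and-column corrected B-score, differing from the plate sample mean either way at a set confidence level, mostly lower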
S1P3 ag – human S1P3 receptor agonists, primary screen, cell-based, primary and confirmation, NFAT-BLA reporter; hit rate 0.1% among 60,000; Sphingosine 1-phosphate receptor 3 (Homo sapiens), Q99500; S1P3 NFAT-BLA reporter cells, agonism, FRET ratio; relative to 1 µM S1P, basal subtracted; AID 373, 2006; activation, % at 4.5 µM;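 active = activation above the screen-wide mean plus 3 SD, cut at about 4.5% in these data, passing the limit was not always enough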
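Benchmarks: high control 1 µM S1P / System: stable CHO line with human S1P3, Gα16, NFAT-BLA reporter / Dosing: single compound concentration, 4.5 µM final / Timing: 4 h compound at 37 °C, 2 h substrate at RT / Measured by: FRET β-lactamase substrate fluorescence, excitation 405 nm, 460/535 nm emission ratio, background-subtracted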
M1 agonist – M1 muscarinic receptor agonists, primary screen, CHO-M1 cells, Fluo-4 calcium, agonist mode; hit rate 3% among 64,000; Muscarinic acetylcholine receptor M1; Fluo-4 calcium fluorescence; active compounds read high; AID 626, 2007; B-score at 10 µM;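 active = fluorescence rise, raw or as B-score row- and column-corrected plate score, outside the 99.7% band of its plate's samples, either direction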
S1P1 ag pot – S1P1 agonists and agonism potentiators, primary screen, cell-based, primary and confirmation screens, CRE-bla reporter | Sphingosine 1-phosphate receptor 1 (Homo sapiens), P21453 | activation, % at 9.5 µM | hit rate 0.57% among 56,000 | AID 449, 2006 | S1P1 CRE-bla cells, forskolin, beta-lactamase FRET, potentiator mode; S1P1 agonist co-added at EC20, 2 nM; 100% = saturating reference agonist, 0% = basal;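 active = activation above a cutoff set at the mean activation of all tested compounds plus 3 SD, cut at about 54% in these data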;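 also: forskolin at 4 µM as EC80 and the EC20 agonist is SEW2871; 100% = SEW2871 at its EC100 plus forskolin at EC80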
Target sequence (P21453 whole entry, looked up): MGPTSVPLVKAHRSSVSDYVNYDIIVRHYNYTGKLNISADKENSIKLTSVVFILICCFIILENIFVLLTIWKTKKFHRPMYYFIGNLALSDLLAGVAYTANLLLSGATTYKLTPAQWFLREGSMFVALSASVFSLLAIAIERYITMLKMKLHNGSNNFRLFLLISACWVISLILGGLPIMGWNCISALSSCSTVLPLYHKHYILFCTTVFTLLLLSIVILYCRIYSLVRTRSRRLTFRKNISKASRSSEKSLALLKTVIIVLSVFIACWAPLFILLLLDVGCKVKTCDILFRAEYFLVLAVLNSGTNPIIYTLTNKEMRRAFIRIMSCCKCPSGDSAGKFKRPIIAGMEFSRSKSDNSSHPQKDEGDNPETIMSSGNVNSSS
D1 allo mod – D1 CRE-luciferase signal change, two-sided – cell-based, HEK293 D1, dopamine EC30, D1 allosteric modulator project, primary screen | D(1A) dopamine receptor (Homo sapiens), P21728 | dopamine EC30 potentiation; actives deviate in either direction | B-score at 10 µM | hit rate 5.9% among 58,000;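 active = luminescence count or its row- and column-corrected plate score outside the 99.7% band of the plate's sample wells, on either side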
M1 antag confirm – rat M1 muscarinic receptor antagonists, confirmation, CHO cells, Fluo-4 calcium, duplicate. ACh EC80 antagonism; active compounds read low. hit rate 43% among 1,700. AID 677, 2007. shares compounds with M1 antagonist. calcium response (max-min fluorescence) at 10 µM;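 active = calcium response below the same-plate mean of wells given acetylcholine alone at its 80%-effect dose, minus 3 SD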;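 also: raw fluorescence intensity difference in arbitrary instrument units and not normalized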
mGluR4 antag – human mGluR4 response to M1 antagonist hits, M1 allosteric modulator project, cell-based, antagonist mode, secondary assay 1. shares compounds with M1 antagonist. CHO-mGluR4 calcium flux, Fluo-4 fluorescence, glutamate EC80; active compounds read low. hit rate 0.9% among 1,700. AID 678, 2007. fluorescence response (max-min) at 10 µM;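 active = fluorescence response below the plate's average for near-maximal glutamate wells, less 3 SD of those wells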;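 also: raw unnormalized fluorescence span taken in the window right after glutamate addition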
An asterisk follows results filed as active. Rows were chosen to be rich in hits. Some 11% of all compounds tested hit in one or more screens of this group.

How did COc1ccc(NC(=O)c2ccc(CN3CCN(c4ccccc4)CC3)cc2)cc1OC do in these assays?
M1 antagonist: -2.7*; S1P3 ag: -2; M1 agonist: -0.57; S1P1 ag pot: 32; D1 allo mod: -1.4; M1 antag confirm: 593; mGluR4 antag: 240

How did COc1ccc(CN(Cc2ccccn2)S(=O)(=O)c2ccc(-n3cnnn3)c(OC)c2)cc1 do in these assays?
M1 antagonist: -0.13; S1P3 ag: 0; M1 agonist: -0.68; S1P1 ag pot: 16; D1 allo mod: -0.19

Results for Cn1c(CCN2CCCCC2)nc2cc(NC(=O)C3CCCCC3)ccc21 ?
M1 antagonist: -3.8*; S1P3 ag: 0; M1 agonist: -0.23; S1P1 ag pot: -7; D1 allo mod: -1.4; M1 antag confirm: 408*; mGluR4 antag: 198

How did O=C(COc1ccc(-c2nnco2)cc1)N1CCN(S(=O)(=O)c2ccccc2)CC1 do in these assays?
M1 antagonist: -0.4; M1 agonist: 0.082; D1 allo mod: 0.64

Results for CCCCOc1ccc(S(=O)(=O)n2c(C)nc3ccccc32)cc1 ?
M1 antagonist: -3.5*; S1P3 ag: -1; M1 agonist: -1; S1P1 ag pot: 75; D1 allo mod: -0.62; M1 antag confirm: 584; mGluR4 antag: 242

What do the screens show for `Cc1ccccc1OC(=O)CCC(=O)OCCCC(F)(F)C(F)(F)F`?
M1 antagonist: 0.66; S1P3 ag: -2; M1 agonist: -0.17; S1P1 ag pot: -18; D1 allo mod: 0.5

How did CSCC[C@H](NC(=O)NCc1ccc(F)cc1)C(=O)O do in these assays?
M1 antagonist: 0.51; S1P3 ag: 0; M1 agonist: -1.3; S1P1 ag pot: 7; D1 allo mod: 0.16

What do the screens show for `CCN1CCN(CCCNC(=O)c2cc3sccc3n2CC)CC1`?
M1 antagonist: -1.6*; S1P3 ag: -1; M1 agonist: -0.031; S1P1 ag pot: -23; D1 allo mod: -0.28; M1 antag confirm: 611; mGluR4 antag: 231

How did COC(=O)C1=CN(C2CC2)C=C(C(=O)OC)C1c1ccc(C(=O)OC)cc1 do in these assays?
M1 antagonist: -5.9*; S1P3 ag: 1; M1 agonist: -0.58; S1P1 ag pot: -16; D1 allo mod: 1.4; M1 antag confirm: 188*; mGluR4 antag: 183

What do the screens show for `Cc1ccc(C)c(OCCCN2CCCC2)c1`?
M1 antagonist: -3*; S1P3 ag: -1; M1 agonist: -1.8; S1P1 ag pot: 5; D1 allo mod: -3.9; M1 antag confirm: 511*; mGluR4 antag: 265

How did Cn1c(=O)n(C)c2cc(NC(=O)CSc3nnc(-c4ccccc4O)n3-c3ccccc3)ccc21 do in these assays?
M1 antagonist: -1.1; S1P3 ag: 0; M1 agonist: -0.38; D1 allo mod: -2

Results for CCN(CC(=O)NCCc1ccc(S(N)(=O)=O)cc1)Cc1nc2ccccc2c(=O)[nH]1 ?
M1 antagonist: -2*; S1P3 ag: 0; M1 agonist: 0.03; S1P1 ag pot: -21; M1 antag confirm: 636; mGluR4 antag: 238

What do the screens show for `CCC1(C)Cc2ccccc2/C(=C/C(=O)N2CCCCC2)N1` (stereo not given)?
M1 antagonist: -2.7*; S1P3 ag: 0; M1 agonist: -0.79; S1P1 ag pot: 3; D1 allo mod: 0.089; M1 antag confirm: 18*; mGluR4 antag: 246

Results for CCN(C(=O)Cc1cccs1)c1nnc(-c2cccnc2)s1 ?
M1 antagonist: 0.45; S1P3 ag: -2; M1 agonist: -0.84; S1P1 ag pot: 21; D1 allo mod: 2.8

How did CCOC(=O)c1ccc(N2C(=O)C3C(C2=O)C(C(=O)c2ccc(Cl)cc2)N2CCCC32)cc1 (stereo not given) do in these assays?
M1 antagonist: -1.7*; S1P3 ag: -1; M1 agonist: 0.33; S1P1 ag pot: -14; D1 allo mod: 0.74; M1 antag confirm: 514; mGluR4 antag: 218

What do the screens show for `Cn1c(=O)c2cc(S(=O)(=O)NC(Cc3ccccc3)C(=O)NCc3ccco3)ccc2n(C)c1=O` (stereo not given)?
M1 antagonist: -0.3; S1P3 ag: -1; M1 agonist: 0.98; S1P1 ag pot: -14; D1 allo mod: 0.041

Results for CC(C)(C)NC(=O)Cn1ccc(=N)c2ccccc21 ?
M1 antagonist: -2.5*; S1P3 ag: 0; M1 agonist: -0.05; S1P1 ag pot: 7; D1 allo mod: -0.39; M1 antag confirm: 476; mGluR4 antag: 192

Results for Cn1c(CCN2CCN(c3ccccc3)CC2)nc2cc(NC(=O)c3ccco3)ccc21 ?
M1 antagonist: -5.5*; S1P3 ag: 0; M1 agonist: 0.59; S1P1 ag pot: 18; D1 allo mod: -2.5; M1 antag confirm: 125*; mGluR4 antag: 203

How did CN(C)C(=O)CN(c1ccc(F)c(Cl)c1)S(C)(=O)=O do in these assays?
M1 antagonist: 0.89; S1P3 ag: 1; M1 agonist: 0.12; S1P1 ag pot: -2; D1 allo mod: 0.16

What do the screens show for `CCC1Oc2ccc(C)cc2N(CC(=O)NCCN2CCCCCC2)C1=O` (stereo not given)?
M1 antagonist: 0.55; S1P3 ag: -1; M1 agonist: -0.66; S1P1 ag pot: -25; D1 allo mod: 0.3

Results for COc1ccc(N2C(=O)C3CCCN3C2c2cc(OC)c(OC)c(OC)c2)cc1 (stereo not given) ?
M1 antagonist: -2.1*; S1P3 ag: 0; M1 agonist: 0.21; S1P1 ag pot: -8; D1 allo mod: -0.35; M1 antag confirm: 645; mGluR4 antag: 216

Results for N#CCCN1CCN(S(=O)(=O)c2ccc(S(=O)(=O)NCc3ccccc3)cc2)CC1 ?
M1 antagonist: -3.4*; S1P3 ag: -2; M1 agonist: 0.52; S1P1 ag pot: 12; D1 allo mod: -0.11; M1 antag confirm: 673; mGluR4 antag: 255

What do the screens show for `CC1(C)NC(C)(C)C(O)(C(N)=O)C1=O` (stereo not given)?
M1 antagonist: 0.51; S1P3 ag: 0; M1 agonist: 0.11; S1P1 ag pot: -4; D1 allo mod: -1.1

How did CN(C)CCNc1c2c(c(C#N)c3nc4ccccc4n13)CCCC2 do in these assays?
M1 antagonist: -4.7*; S1P3 ag: 1; M1 agonist: 0.2; S1P1 ag pot: -10; D1 allo mod: 0.54; M1 antag confirm: 377*; mGluR4 antag: 245

Results for CN(c1nc(-c2ccccc2)cs1)C1CCS(=O)(=O)C1 (stereo not given) ?
M1 antagonist: -0.72; S1P3 ag: 0; M1 agonist: -1.3; S1P1 ag pot: 1; D1 allo mod: 1
